pEC50: −log10 of the molar value. Values belong to the compound of their own block, whether it stands above or below them. Calls of active or inactive are those of the source.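 Rule for the calls: active = a clear dose-dependent boost of the acetylcholine calcium response in rat M2 cells, with a fitted potency; inactive = the rest.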
Biological target: Muscarinic acetylcholine receptor M2 (Rattus norvegicus) (UniProt P10980)
Test: rat M2 positive allosteric modulation, dose response, counter-screen for M4 PAM project, CHO Gqi5 cells, calcium fluorescence (AID 588748)
Conditions: CHO rM2/Gqi5 calcium mobilization, PAM mode, FDSS
Procedure, shortened: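 Test system: Rat M2/Gqi5 CHO cells | Also added: Acetylcholine at EC20, followed by acetylcholine at EC80 | Schedule: Compound 144 s before EC20 ACh, EC80 ACh 86 s later, 37 °C | Signal: Fluo-4 fluorescence of calcium mobilization | Measure: EC50 and percent ACh max response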

Muscarinic acetylcholine receptor M2 (Rattus norvegicus), sequence (P10980 whole entry, looked up): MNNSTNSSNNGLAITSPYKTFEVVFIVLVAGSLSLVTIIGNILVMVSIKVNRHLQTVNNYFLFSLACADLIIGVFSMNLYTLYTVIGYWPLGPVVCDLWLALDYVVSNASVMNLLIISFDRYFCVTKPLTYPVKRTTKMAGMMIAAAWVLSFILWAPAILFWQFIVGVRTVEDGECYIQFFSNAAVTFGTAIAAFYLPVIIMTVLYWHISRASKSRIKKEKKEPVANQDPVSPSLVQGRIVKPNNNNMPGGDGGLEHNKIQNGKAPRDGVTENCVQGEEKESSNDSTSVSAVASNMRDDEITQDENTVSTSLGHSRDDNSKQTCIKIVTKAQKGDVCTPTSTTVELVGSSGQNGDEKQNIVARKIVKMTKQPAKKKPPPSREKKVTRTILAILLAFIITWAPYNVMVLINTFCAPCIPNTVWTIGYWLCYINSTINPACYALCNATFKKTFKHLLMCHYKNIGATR

percent of ACh max response (at 45.3 µM (top of the series)): inactive
Compound: Cc1nc2sc(C(=O)NCc3cccnc3)c(N)c2c(C)c1Cl

percent of ACh max response (at 30 µM (top of the series)): inactive
Compound: Cc1nc2sc(C(=O)NCc3ccncn3)c(N)c2c(C)c1Cl

pEC50: 6.19
Compound: Cc1nc2sc(C(=O)NC3CC3)c(N)c2c(C)c1Cl

percent of ACh max response (at 30 µM (top of the series)): inactive
Compound: Cc1nc2sc(C(=O)NCc3cccc(F)c3F)c(N)c2c(C)c1Cl

Further lines, the compound ahead of its results:

Compound: Cc1nc2sc(C(=O)NCc3nccs3)c(N)c2c(C)c1Cl
percent of ACh max response (at 30 µM (top of the series)): inactive

Compound: Cc1nc2sc(C(=O)NCc3ccncc3)c(N)c2c(C)c1Cl
percent of ACh max response (at 45.3 µM (top of the series)): inactive

Compound: Cc1nc2sc(C(=O)NCc3ccc4c(c3)OCO4)c(N)c2c(C)c1Cl
percent of ACh max response (at 36.8 µM (top of the series)): inactive

Compound: Cc1nc2sc(C(=O)NCCc3ccncc3)c(N)c2c(C)c1Cl
percent of ACh max response (at 30 µM (top of the series)): inactive

Compound: Cc1nc2sc(C(=O)NCc3ccccc3)c(N)c2c(C)c1Cl
percent of ACh max response (at 37.4 µM (top of the series)): inactive

— PubChem BioAssay AID588748 (Vanderbilt Specialized Chemistry Center, 2011)
